Test results taken from ChEMBL document CHEMBL3244301, “Novel analgesic-antiinflammatory salicylates” (J Med Chem, 1978).
Values after ≈ are worked out from the molar mass of the structure shown. Active and inactive are the calls of the source. The rule behind the calls is not given here.

Key:
Rattus norvegicus [1] = assay: Antiinflammatory activity against carrageenan-induced foot edema in rat administered via gastric gavage; format: functional; details: po
Procedure, shortened: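 Rats, six per dose level, received drug as an aqueous suspension by gastric gavage before carrageenan-induced foot edema was measured. The highest dose given was 400 mg/kg.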

Rattus norvegicus [2] = assay: Antiinflammatory activity against carrageenan-induced foot edema in rat at 400 mg/kg administered via gastric gavage; format: functional, organism-based; design: dose 400 mg/kg
Procedure, shortened: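 Carrageenan-induced foot edema in rats. Drugs were given as an aqueous suspension by gastric gavage to six rats at each dose level.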

Rattus norvegicus [3] = assay: Toxicity in rat assessed as intestinal perforating ulcer at 1024 mg/kg, po; format: organism-based; design: dose 1024 mg/kg, route oral; details: in vivo
[4] = target: Cyclooxygenase (Homo sapiens) (UniProt P35354+P23219)
Rattus norvegicus [5] = assay: Analgesic activity in po dosed rat assessed as inhibition of yeast-induced inflammatory pain; format: functional
Canis familiaris = assay: Analgesic activity in po dosed dog knee joint pain model; format: functional; details: Canis lupus familiaris
Rattus norvegicus [6] = assay: Toxicity in po dosed rat assessed as gastric hemorrhage; format: organism-based, Stomach; details: in vivo
Rattus norvegicus [7] = assay: Antipyretic activity in po dosed rat; format: functional
Rattus norvegicus [8] = assay: Analgesic activity in po dosed rat assessed as inhibition of adjuvant-induced arthritis pain; format: functional
[9] = Plasma concentration in human at 500 mg, po after 2 hrs
[10] = Plasma concentration in human at 250 mg, po after 2 hrs
Rattus norvegicus [11] = assay: Toxicity in po dosed rat assessed as intestinal perforating ulcer; format: organism-based; details: in vivo
Rattus norvegicus [12] = assay: Toxicity in rat assessed as gastric hemorrhage at 256 mg/kg, po; format: organism-based, Stomach; design: dose 256 mg/kg, route oral; details: in vivo
[13] = Drug excretion in human urine after 96 hrs; format: ADME, tissue-based; details: read-out: Drug excretion

For O=C(O)c1cc(-c2ccccc2)ccc1O, the ED50 (Rattus norvegicus [1]) was 54 mg/kg.
With O=C(O)c1cc(-c2ccc(F)cc2)ccc1O the ED50 (Rattus norvegicus [1]) was 14 mg/kg.
Compound O=C(O)c1cc(-c2ccccc2)cc(F)c1O has an ED50 (Rattus norvegicus [1]) of 110 mg/kg.
With O=C(O)c1ccc(F)cc1O the ED50 (Rattus norvegicus [1]) was 400 mg/kg.
Work on O=C(O)c1cc(F)ccc1O yielded an ED50 (Rattus norvegicus [1]) of 120 mg/kg.
Work on O=C(O)c1cccc(-c2ccccc2)c1O yielded an ED50 (Rattus norvegicus [1]) of 130 mg/kg.
O=C(O)c1cccc(F)c1O showed an ED50 (Rattus norvegicus [1]) of 90 mg/kg.
For CC(=O)Oc1c(F)cccc1C(=O)O, the ED50 (Rattus norvegicus [1]) was 281 mg/kg.
In the case of CC(=O)Oc1ccc(-c2ccccc2)cc1C(=O)O, the ED50 (Rattus norvegicus [1]) is reported as 170 mg/kg.
CCCCOC(=O)Oc1ccc(-c2ccc(F)cc2)cc1C(=O)O gave an ED50 (Rattus norvegicus [1]) of 25 mg/kg.
For O=C(O)c1cc(-c2ccc(Cl)cc2)ccc1O, the ED50 (Rattus norvegicus [1]) was 24 mg/kg.
O=C(O)c1cc(-c2cccc(F)c2)ccc1O gave an ED50 (Rattus norvegicus [1]) of 40 mg/kg.
With Cc1cc(F)ccc1-c1ccc(O)c(C(=O)O)c1 the ED50 (Rattus norvegicus [1]) was 76 mg/kg.
In the case of CCOC(=O)Oc1ccc(-c2ccc(F)cc2F)cc1C(=O)O, the ED50 (Rattus norvegicus [1]) is reported as 30 mg/kg.
In the case of CCCCOC(=O)Oc1ccc(-c2ccc(F)cc2F)cc1C(=O)O, the ED50 (Rattus norvegicus [1]) is reported as 12 mg/kg.
In the case of O=C(O)c1cc(-c2c(F)c(F)c(F)c(F)c2F)ccc1O, the ED50 (Rattus norvegicus [1]) is reported as 20 mg/kg.
In the case of O=C(O)c1cc(-c2ccc(C(F)(F)F)cc2)ccc1O, the ED50 (Rattus norvegicus [1]) is reported as 50 mg/kg.
For O=C(O)c1cc(-c2ccc(I)cc2)ccc1O, the ED50 (Rattus norvegicus [1]) was 120 mg/kg.
With Cc1cc(-c2ccccc2)cc(C(=O)O)c1O the ED50 (Rattus norvegicus [1]) was 60 mg/kg.
Compound Cc1cc(-c2ccc(F)cc2)cc(C(=O)O)c1O has an ED50 (Rattus norvegicus [1]) of 60 mg/kg.
Work on O=C(O)c1ccc(-c2ccc(F)cc2)cc1O yielded an ED50 (Rattus norvegicus [1]) of 400 mg/kg.
O=C(O)c1cc(-c2ccccc2F)ccc1O showed an ED50 (Rattus norvegicus [1]) of 20 mg/kg.
In the case of CC(=O)Oc1ccc(-c2ccc(F)cc2F)cc1C(=O)O, the ED50 (Rattus norvegicus [1]) is reported as 27 mg/kg.
For O=C(O)c1ccc(-c2ccccc2)cc1O, the ED50 (Rattus norvegicus [1]) was 150 mg/kg.
For CCCc1cc(-c2ccc(F)cc2)cc(C(=O)O)c1O, the Activity (Rattus norvegicus [2]) was “inactive”.
In the case of COc1cc(-c2ccc(O)c(C(=O)O)c2)ccc1F, the Activity (Rattus norvegicus [2]) is reported as “inactive”.
In the case of Cc1cc(-c2ccc(O)c(C(=O)O)c2)ccc1F, the Activity (Rattus norvegicus [2]) is reported as “inactive”.
For O=C(O)c1c(O)cccc1-c1ccccc1, the Activity (Rattus norvegicus [2]) was “inactive”.
For O=C(O)c1c(O)cccc1F, the Activity (Rattus norvegicus [2]) was “inactive”.
In the case of O=C(O)c1cc(-c2ccccc2)c(Cl)cc1O, the Activity (Rattus norvegicus [2]) is reported as “inactive”.
In the case of O=C(O)c1cc(C2CCCCC2)ccc1O, the Activity (Rattus norvegicus [2]) is reported as “inactive”.
With O=C(O)c1ccc(C(F)(F)F)cc1O the Activity (Rattus norvegicus [2]) was “inactive”.
In the case of O=C(O)c1cccc(-c2ccc(Cl)cc2)c1O, the Activity (Rattus norvegicus [2]) is reported as “inactive”.
With CC(=O)Oc1ccccc1C(=O)O [ASPIRIN] the Activity (Rattus norvegicus [3]) was “Non-toxic”, the ED50 (Rattus norvegicus [1]) was 89 mg/kg and the ED50 [4] was 13 µg/mL (≈ 72.2 µM). For the same compound, the ED50 (Rattus norvegicus [5]) was 87 mg/kg, the ED50 (Canis familiaris) was 68 mg/kg and the ED50 (Rattus norvegicus [6]) was 81 mg/kg. It also gave an ED50 (Rattus norvegicus [7]) of 40 mg/kg and an ED50 (Rattus norvegicus [8]) of 78 mg/kg.
O=C(O)c1cc(-c2ccc(F)cc2F)ccc1O [DIFLUNISAL] showed a concentration at 2 h [9] of 99 µg/mL, an ED50 (Rattus norvegicus [1]) of 9.8 mg/kg and an ED50 [4] of 0.6 µg/mL (≈ 2.4 µM). The ED50 (Rattus norvegicus [5]) was 4.6 mg/kg, the ED50 (Canis familiaris) was 24 mg/kg and the concentration at 2 h [10] was 30 µg/mL. For the same compound, the ED50 (Rattus norvegicus [7]) was 27.8 mg/kg, the ED50 (Rattus norvegicus [11]) was 520 mg/kg and the Activity (Rattus norvegicus [12]) was “Non-toxic”. It also gave a dose excreted at 96 h [13] of 95% and an ED50 (Rattus norvegicus [8]) of 10.4 mg/kg.
Work on CC(=O)Oc1ccc(-c2ccc(F)cc2)cc1C(=O)O [FLUFENISAL] yielded an ED50 (Rattus norvegicus [1]) of 24 mg/kg, an ED50 [4] of 10 µg/mL (≈ 36.5 µM) and an ED50 (Rattus norvegicus [5]) of 35 mg/kg. It also gave an ED50 (Rattus norvegicus [6]) of over 512 mg/kg, an ED50 (Rattus norvegicus [7]) of 160 mg/kg and an ED50 (Rattus norvegicus [11]) of over 512 mg/kg. It also gave an ED50 (Rattus norvegicus [8]) of 40 mg/kg.
In the case of CC(C)Cc1ccc(C(C)C(=O)O)cc1 (centres undefined) [IBUPROFEN], the ED50 (Rattus norvegicus [5]) is reported as 2.6 mg/kg, the ED50 (Rattus norvegicus [6]) is reported as under 16 mg/kg and the ED50 (Rattus norvegicus [7]) is reported as 5.9 mg/kg. The ED50 (Rattus norvegicus [11]) was under 256 mg/kg and the ED50 (Rattus norvegicus [8]) was 28 mg/kg.
Compound COc1ccc2c(c1)c(CC(=O)O)c(C)n2C(=O)c1ccc(Cl)cc1 [INDOMETHACIN] has an ED50 (Rattus norvegicus [5]) of 2.2 mg/kg, an ED50 (Canis familiaris) of 1.7 mg/kg and an ED50 (Rattus norvegicus [6]) of 5.4 mg/kg. The ED50 (Rattus norvegicus [7]) was 1.8 mg/kg, the ED50 (Rattus norvegicus [11]) was 5.2 mg/kg and the ED50 (Rattus norvegicus [8]) was 0.27 mg/kg.
Compound O=C(O)c1ccccc1O [SALICYLIC ACID] has an ED50 (Rattus norvegicus [1]) of 77 mg/kg.
With CC1=C(CC(=O)O)c2cc(F)ccc2/C1=C\c1ccc([S+](C)[O-])cc1 (centres undefined) [SULINDAC] the ED50 [4] was “inactive”, the ED50 (Rattus norvegicus [5]) was 1.7 mg/kg and the ED50 (Canis familiaris) was 45 mg/kg. It also gave an ED50 (Rattus norvegicus [6]) of 27 mg/kg, an ED50 (Rattus norvegicus [7]) of 2.9 mg/kg and an ED50 (Rattus norvegicus [11]) of 69 mg/kg. It also gave an ED50 (Rattus norvegicus [8]) of 0.55 mg/kg.
Compound CC(=O)Oc1cc(C(F)(F)F)ccc1C(=O)O [TRIFLUSAL] has an ED50 (Rattus norvegicus [1]) of 155 mg/kg.
